# Experimental data from PubChem BioAssay AID504383 (The Scripps Research Institute Molecular Screening Center, 2011).
# Out of some 2,500 compounds screened, about 1,200 (48%) were called active. So high a share suggests a set chosen from earlier hits. The list shows a part of the results. Unmarked numbers belong to inactive results.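 The calls were made as follows: active = mean activation above the low control average plus 3 SD, as set in the primary screen (cut at about 12% in these data); inactive = the rest.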
# Target: Troponin I, cardiac muscle (Homo sapiens) + Troponin T, cardiac muscle (Homo sapiens) + Troponin C, slow skeletal and cardiac muscles (Homo sapiens) (UniProt P19429+P45379+P63316)
# Experiment: calcium sensitizers of cardiac thin filaments – biochemical, IANBD-TnC fluorescence, triplicate, confirmation (AID 504383);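 also: 0% = DMSO at 0.472 mM calcium and 100% = DMSO at 2.9 mM calcium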
# Details: IANBD-labeled cardiac RTF, Ca2+ sensitivity fluorescence; at 7.2 µM; hits give high values; scaled from EC20 to saturating calcium; tested at EC20 calcium, 0.472 mM
# Method in brief: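 Assay system: labelled regulated thin filaments / Timing: 15 min at 25 °C / Detection: fluorescence intensity of labelled filaments / Measure: fluorescence gain scaled between EC20 and EC100 calcium controls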
row,SMILES,activation
1,CCOC(=O)c1c(NC(=O)CSc2nc3cc(Cl)ccc3c(=O)n2Cc2ccco2)sc(C(=O)N(C)C)c1C,9.02%
2,COc1cccc(CNC(=O)CN(C)S(=O)(=O)c2cnc[nH]2)c1,151% (active)
3,O=C(c1ccc(Cn2cc([N+](=O)[O-])cn2)o1)N1N=C(C(F)F)CC1(O)C(F)F (centres undefined),14.1% (active)
4,COc1cccc(/C=N/c2nc3ccccc3[nH]2)c1O,6.09%
5,O=C(Oc1ccc2ccc(=O)oc2c1)c1cccs1,1.63%
6,COc1ccc(N2CCN(S(=O)(=O)Cc3ccccc3)CC2)cc1,10.5%
7,CC(C)(C)C(=O)c1sc2nc(-c3cccs3)cc(C(F)(F)F)c2c1N,12.4% (active)
8,O=S(=O)(c1ccc(F)cc1)N1CN(Cc2ccco2)c2nc3ccccc3nc21,19% (active)
9,C=CCN1C(=O)[C@@H]2Cc3c([nH]c4ccccc34)C(c3ccc(O)cc3)N2C1=S (some centres undefined),4.94%
10,Cc1ccc(C(=O)NN2C(=O)/C(=C/c3cccn3C)SC2=S)cc1,25.1% (active)
11,COc1ccc2c3c(cccc13)C(=O)CC2,18.7% (active)
12,Cc1[nH]c2ccccc2c1/C=C/c1cc[n+](C)cc1,11.9% (active)
13,CN1CC[C@@H]2C(=O)N3CCc4ccc(Br)cc4[C@@H]3C[C@@H]21,10.5%
14,Cc1[nH]c(C)c(S(=O)(=O)N2c3ccccc3CC2C)c1C(=O)N1CCCCC1 (centres undefined),137% (active)
15,NC(=O)c1c(Nc2nc3c(F)cccc3s2)sc2c1CCCC2,-1.65%
16,CCCCCCSc1ccc([C@@H]2[C@H]3C(=O)N(CC)C(=O)[C@H]3[C@]3(C(=O)OC)CCCCN23)cc1OC,6.92%
17,O=C(Nc1cc2c(cc1Br)OCCCO2)c1cccnc1,2.74%
18,COc1ccc(Cc2n[nH]c(=O)c3ccccc23)cc1OC,5.9%
19,COc1cc(SC)ccc1C(=O)Nc1nc2ccccc2[nH]1,9.59%
20,Cc1cccc(CN2C(=O)N/C(=C/c3ccc(C)s3)C2=O)c1,8.39%
21,C=CCn1c(=O)/c(=C/c2cc(OC)c(OC)c(OC)c2)s/c1=C(/C#N)c1nc2ccccc2n1C,8.61%
22,O=C1c2cccc3c(N4CCCCC4)ccc(c23)C(=O)N1c1cccc(O)c1,33.3% (active)
23,COc1ccc(NC(=O)Nc2cccnc2)c(OC)c1,5.8%
24,CCCCOC(=O)Cn1c2ccc(OC)cc2c2nc3ccccc3nc21,12.9% (active)

row,SMILES,activation
1,O=c1[nH]c2c(s1)C=Nc1ccccc1N2,2.27%
2,CCN1CCN(c2c(/C=C3\SC(=S)N(Cc4ccco4)C3=O)c(C)c(C#N)c(=O)n2C)CC1,4.2%
3,C=CCNc1nnc(SCC(=O)N2CCC(C(N)=O)CC2)s1,15.8% (active)
4,CSCCC(NC(=O)c1ccc(Cl)cc1)C(=O)OCC(=O)c1ccc[nH]1 (centres undefined),9.46%
5,CCCCC1OC23CCCCC2C(C#N)(C(=N)O3)C1(C#N)C#N (centres undefined),10.2%
6,CCc1ccc[n+](-c2[nH]c(=O)sc2/C=N/NC([S-])=Nc2ccccc2)c1,49.2% (active)
7,Cc1cccc(/C=N/NC(=O)C(C)Nc2cccc3ccccc23)n1 (centres undefined),46.1% (active)
8,O=c1c2ccccc2cnn1Cc1n[nH]c(=S)n1-c1ccccc1Cl,16.3% (active)
9,CCOC(=O)N1CCC(Nc2nc3ccccc3nc2NS(=O)(=O)c2ccc(Cl)cc2)CC1,11.1%
10,CCOC(=O)/C(=C\C=C1/Sc2cc(OCC)c(OCC)cc2N1CC)C(C)=O,8.28%
11,CCOc1ccc2ccccc2c1CNCCN1CCOCC1,27% (active)
12,CCOc1ccc(C2OC34CCCCC3C(C#N)(C#N)C2(C#N)C(=N)O4)cc1OC (centres undefined),7.44%
13,CN(C)/C=C1\C=C2C(=O)c3ccccc3N2C1=O,87.3% (active)
14,Cc1ccc(C)c(C(=O)CSc2n[nH]c(C(C)C)n2)c1,128% (active)
15,COc1ccc(C2C(C(=O)c3cccs3)=C(O)C(=O)N2c2nncs2)cc1 (centres undefined),20.1% (active)
16,CCN1CCc2c(sc(NC(=O)Nc3ccc(Cl)c(Cl)c3)c2C(N)=O)C1,-0.7%
17,COc1ccccc1N1CCN(C(=O)CCC(=O)O)CC1,4.12%
18,C=CCn1c(O)c(CN2CCN(Cc3ccccc3)CC2)c(C)c(C#N)c1=O,3.99%
19,COc1ccc(/C=[N+](\[O-])C2N(c3ccccc3)C(=S)SC2(C)C)cc1OC (centres undefined),5.83%
20,COc1ccc(OC)c(C2=C/C(=C/c3ccccn3)C(=O)O2)c1,6.12%
21,Cc1cc(Cl)ccc1OCC(=O)Nc1nc(-c2cccs2)cs1,-1.8%
22,COc1ccc(/C=C2\SC(=O)NC2=S)cc1OC,7.81%
23,CCCN1C(=O)/C(=C/c2ccc(N3CCCC3)c(C)c2)NC1=S,8.1%
24,C/C(=N/NC(=O)c1ccncc1)c1cc2ccc(O)cc2oc1=O,4.52%

row,SMILES,activation
1,COc1ccc(OC)c(/C=C/c2nc3ccccc3[nH]c2=O)c1,6.55%
2,COc1cc(N2CCCC2)c(OC)cc1/C=C1/NC(=S)NC1=O,113% (active)
3,N=C1c2ccccc2CN1c1ccc(S(=O)(=O)N2CCCCC2)cc1,49.2% (active)
4,CCn1c(C(C)NC(C)=O)nc2ccccc21 (centres undefined),16.6% (active)
5,COC(=O)C1=C(C(=O)c2ccc(C)cc2)C(c2ccc(OC)c(OC)c2)n2nnnc2N1 (centres undefined),9.37%
6,CCN(CC)c1ccc(/C=C(\C#N)C(N)=S)cc1,45.5% (active)
7,COc1ccc(C2C(C(=O)c3cccs3)=C(O)C(=O)N2c2nnc(C)s2)cc1OC (centres undefined),7.86%
8,CCOC(=O)c1ccccc1-n1nnnc1C,1.99%
9,C/C(=N/NC(=O)c1cc(C)[nH]n1)c1ccco1,14.3% (active)
10,Cc1ccc(NS(=O)(=O)c2ccc(C(=O)N3CCN(c4ncccn4)CC3)cc2)cc1,3.55%
11,O=c1c(O)c(-c2cccs2)oc2ccc(Cl)cc12,4.87%
12,O=C1/C(=C/c2cccs2)N=C(c2cccs2)N1Nc1ccccc1,18.7% (active)
13,O=C(NCc1ccco1)C1Cc2ccccc2CN1C(=O)c1ccco1 (centres undefined),2880% (active)
14,COc1ccc(C(=O)N/N=C/c2sc3ccccc3c2O)cc1,14.3% (active)
15,CC(=O)c1ccc2noc(-c3ccc(C)cc3)c2c1,6.52%
16,Cc1cc(NS(C)(=O)=O)c(=O)n(Cc2cccc(F)c2)c1,0.31%
17,Cc1ccc(NC(=O)c2cc(S(=O)(=O)N3CCCCC3)ccc2N2CCOCC2)cc1S(=O)(=O)N(C)C,7.6%
18,CC1=Nc2ccccc2/C1=C/c1nc(-c2ccc(C)s2)oc1O,7.81%
19,O=C1CSC(=S)N1c1ccc(O)cc1,4.53%
20,COc1ccc(OC)c(/C=N/N=C(\N)c2nonc2N)c1,18.5% (active)
21,Cc1ccc(S(=O)(=O)c2cc(C#N)c(=O)[nH]c2N)cc1,23.8% (active)
22,COc1cc(/C=C/C(=O)CC(=O)/C=C/c2ccc(O)c(OC)c2)ccc1O,9.89%
23,O=C(NCC1CCCO1)c1c(O)nc2sccn2c1=O (centres undefined),17.7% (active)
24,NC(=O)c1c[nH]c2ccccc12,717% (active)

row,SMILES,activation
1,CCOc1ccc(-c2nnc(NC(=O)CCCOc3cccc(C)c3)o2)cc1,7.1%
2,Cc1ccc2[nH]c(C)c(/C=C/c3cc[n+](C)cc3)c2c1,171% (active)
3,Cc1ccc(C(C)NC(=O)c2cccs2)cc1C (centres undefined),480% (active)
4,Cc1cc(/C=N/NC(N)=S)c(O)c(/C=N/NC(N)=S)c1,480% (active)
5,COc1ccc(C2=NN(C(=O)CSc3ncccn3)C(c3ccc(C)cc3)C2)cc1 (centres undefined),505% (active)
6,Nc1ccc2c(O)cc(S(=O)(=O)O)cc2c1,16.8% (active)
7,CCOc1ccc(CN2CCN(C/C=C/c3ccc(OC)cc3)CC2CCO)cc1 (centres undefined),7.69%
8,CCOC(=O)/C(C#N)=C\c1ccc(N2CCN(C/C=C/c3ccccc3)CC2)cc1,4.67%
9,CN1c2ccccc2C(O)=C(C(=S)Nc2ccc(F)c(Cl)c2)S1(=O)=O,54.4% (active)
10,COc1ccc(-c2csc(N3CCN(c4cc5c(cc4Cl)nc(-c4ccncc4)n5CCOCCO)CC3)n2)cc1,2.85%
11,COc1ccc(/C=C2/SC(c3ccc(C)cc3)=NC2=O)cc1OC,34.6% (active)
12,CCn1c(C)c(CCC(=O)O)c(=O)n2nc(-c3ccccc3OC)cc12,11.7% (active)
13,CCN(CC)c1ccc(/C=C(/C#N)C(=O)NCc2ccccc2)o1,3.76%
14,Cc1ccccc1C1CC(=O)Oc2cc(O)ccc21 (centres undefined),-1.84%
15,O=C(Nc1cccc2c1N(C(=O)c1ccco1)CCC2)c1ccco1,25.9% (active)
16,COc1cc(/C=C2/C(=O)NN(c3cccc(F)c3)C2=O)ccc1OC(=O)c1ccco1,3.13%
17,CCN1C(=S)SC(=O)C1=C1C=C(C)N(Cc2ccco2)C(C)=C1,8.86%
18,CN1Cc2c(N)cccc2C(c2ccccc2)C1 (centres undefined),-1.03%
19,Cn1nnc(NC(=S)NC(=O)/C=C/c2ccco2)n1,4.19%
20,COCCCN1C(=O)/C(=C/c2ccc(CNS(=O)(=O)c3ccccc3)o2)C(C(=O)OC)=C1C,8.19%
21,COc1ccc(C)cc1Nc1n[n+](-c2ccccc2)c(-c2cc([N+](=O)[O-])cc(OC)c2O)s1,5.27%
22,N#C/C(=C\c1ccc(N2CCCCC2)o1)C(=O)Nc1cccc(Br)c1,5.9%
